Source: PubChem BioAssay (several laboratories)
Sampled rows, rich in hits. Any-hit rate of the full collection: about 1.9%.
NR2E3 ag-1 – NR2E3 agonists in two-hybrid cells, primary screen, cell-based, luminescence, CHO-S, Gal4-NCOR/VP16-NR2E3; Photoreceptor-specific nuclear receptor (Homo sapiens), Q9Y5X4; luciferase; inhibition of corepressor binding, % at 3.98 µM; hit rate 0.35% among 360,000; AID 602229, 2012;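 active = inhibition above the mean of all tested compounds plus 3 SD, cut at about 70% in these data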;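 note: 0% = DMSO with NR2E3 transfected cells and 100% = cells lacking NR2E3 construct; higher means lower luciferase signal from less NR2E3 corepressor binding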
SKN-1 inh – suppressors of acrylamide-induced Pgst-4::GFP reporter in worms, primary screen, SKN-1 inhibitor project, whole organism, uHTS, GFP/RFP fluorescence ratio, strain VP596 | C. elegans VP596 Pgst-4::GFP/RFP ratio, 24 h | inhibition, % at 21.8 µM | hit rate 0.49% among 360,000 | AID 624304, 2012;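 active = interference check ratio from 0.5 to 1.5 plus GFP to RFP signal ratio inhibition reaching or exceeding a fixed threshold, cut at about 30% in these data, passing the limit was not always enough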
PG9 Ab binder – binders of HIV-1 gp120 antibody PG9, primary screen, biochemical, TR-FRET; AID 624416, 2012; hit rate 0.43% among 360,000; TR-FRET gp120-PG9 antibody binding; inhibition, % at 6.7 µM; in the data active = inhibition above about 8.5%
MT1-MMP act inh – blockers of MT1-MMP proenzyme processing, primary screen, HT1080 RFP-PRO-GFP cells, GFP/RFP fluorescence | Matrix metalloproteinase-14 (Homo sapiens), P50281 | GFP/RFP ratio fluorescence, overnight; percent of plate control window, DMSO zero | GFP/RFP ratio change, % at 20 µM | hit rate 0.061% among 360,000;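 active = GFP/RFP ratio change of at least 30% with cell ATP level not reduced by more than half and red fluorescence within 50% of control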
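Read-out: GFP/RFP fluorescence ratio; Test system: RFP-PRO-GFP reporter HT1080 cells; Compound dosing: single-point 20 µM compound, 1% DMSO; Times: overnight compound exposure at 37 °C.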
NR1D1 modulator – modulators of Rev-erb alpha DNA binding, primary screen, biochemical, FITC-DNA, fluorescence polarization, uHTS. Rev-erbα–FITC-DNA binding, 90 min. Nuclear receptor subfamily 1 group D member 1 (Homo sapiens), P20393. hit rate 0.79% among 370,000. activity, % at 10 µM;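 active = activity above about 14%, limit read from the data; passing the limit was not always enough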;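 note: 0% = DMSO wells with 35 nM protein and 100% = DMSO wells with 750 nM protein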
Target sequence (P20393 whole entry, looked up): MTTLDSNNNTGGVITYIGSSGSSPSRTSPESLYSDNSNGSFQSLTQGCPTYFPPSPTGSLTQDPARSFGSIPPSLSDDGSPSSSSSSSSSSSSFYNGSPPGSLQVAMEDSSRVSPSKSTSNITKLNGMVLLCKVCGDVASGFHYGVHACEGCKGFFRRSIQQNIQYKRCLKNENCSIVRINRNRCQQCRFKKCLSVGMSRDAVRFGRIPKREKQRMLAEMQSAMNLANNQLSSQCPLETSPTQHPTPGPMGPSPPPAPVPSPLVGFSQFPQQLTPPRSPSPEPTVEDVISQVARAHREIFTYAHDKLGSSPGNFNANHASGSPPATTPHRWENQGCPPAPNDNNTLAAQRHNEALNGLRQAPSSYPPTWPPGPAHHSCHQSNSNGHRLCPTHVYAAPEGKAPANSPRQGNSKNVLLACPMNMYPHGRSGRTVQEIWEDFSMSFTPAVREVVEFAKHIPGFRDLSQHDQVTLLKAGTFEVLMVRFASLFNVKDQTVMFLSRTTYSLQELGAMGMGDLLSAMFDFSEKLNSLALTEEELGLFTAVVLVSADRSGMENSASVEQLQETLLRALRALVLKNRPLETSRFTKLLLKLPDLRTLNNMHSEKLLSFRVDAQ
NR2E3 ag-2 – inhibitors of NR2E3-RetCOR corepressor binding, primary screen, NR2E3 agonist project, biochemical, TR-FRET, GST-NR2E3, biotin-RetCOR; Photoreceptor-specific nuclear receptor (Homo sapiens), Q9Y5X4; 1536-well; inhibition of corepressor binding, % at 4.78 µM; hit rate 0.12% among 320,000; AID 2300, 2010;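 active = percent inhibition above the cutoff of mean plus 3 SD of all tested compounds, set per screening campaign, cut at about 20% in these data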;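 note: 0% = DMSO wells and 100% = biotin wells as full block of FRET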
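system = GST-tagged NR2E3 plus biotinylated RetCOR corepressor | input = 1.35 nM GST-NR2E3 | also added = 7 nM biotin-RetCOR | schedule = 5 h incubation at 4 °C | measured by = TR-FRET with europium anti-GST and streptavidin-D2, 340 nm excitation | read-out = percent loss of FRET ratio relative to control wells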
NR1D1 mod conf – modulators of Rev-erb alpha DNA binding, confirmation, biochemical, FITC-DNA, fluorescence polarization, single point; activation, % at 25 µM; hit rate 61% among 3,000; 90 min; shares compounds with NR1D1 modulator;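 active = activation at or above a set limit, or at least 3 SD above the negative control mean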;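 note: 0% = 35 nM protein with DMSO and 100% = 750 nM protein high control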
RORg DNA counter – modulation of RORgamma DNA binding, dose response, counter-screen for Rev-erb alpha modulator project, biochemical, fluorescence polarization, FITC-DNA | hit rate 8% among 910 | purified RORgamma protein-FITC-DNA binding | shares compounds with NR1D1 modulator | IC50, µM;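 active = Compounds whose fitted half-maximal concentration for disrupting protein-DNA binding is below 10 micromolar; the record names Rev-erb in its text, so the target is in doubt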
The depositor's hits bear a star; nt = not tested or not shown; ! = not active in a repeat.

SMILES	NR2E3 ag-1	SKN-1 inh	PG9 Ab binder	MT1-MMP act inh	NR1D1 modulator	NR2E3 ag-2	NR1D1 mod conf	others
Cc1ccc2nc(NC(=O)c3cccs3)sc2c1	-111.2	7.2	-3.1	-6.2	1.6	7.8	nt
O=C(Nc1ccc2oc(-c3ccc(F)cc3)nc2c1)c1ccccc1F	-13.4	5.3	6.4	0.7	40.6*	-5.5	25.2*
CC(C)CC(=O)N1CCC(C(=O)NCC2COc3ccccc3O2)CC1 (stereo unspecified)	nt	nt	nt	nt	-3.0	nt	nt
COc1ccc(CNC(=O)c2cc(-c3ccccc3)c(N3CCOCC3)s2)cc1OC	nt	nt	nt	nt	2.7	nt	nt
CCOC(=O)N[C@@H](Cc1cccnc1)C(=O)N1CCC[C@H]1C(=O)NC1CCCC1	nt	nt	0.0	nt	2.6	nt	nt
COC(=O)c1ccc2nc(-c3ccccc3)c(Cc3ccccc3OC)n2c1	-21.1	-2.8	0.4	-5.3	-4.8	nt	nt
CN1/C(=C\C(=S)NC(=O)c2cccc(Br)c2)C(C)(C)c2ccccc21	-1.6	59.0	-1.5	58.5	7.2	-0.1	nt
CN(C)S(=O)(=O)c1ccc(C(=O)OCC(=O)c2csc(N3CCCCC3)n2)cc1	-24.8	15.4	-1.1	-2.4	23.7*	2.9	10.6
O=C(O)c1ccc(-c2ccc(/C=N/Nc3ccc([N+](=O)[O-])cc3)o2)cc1	-67.0	1.5	-1.1	-129.8	20.7*	-0.1	18.2*
O=S(=O)([N-]c1nc2ccccc2nc1-n1cc[n+](Cc2ccccc2)c1)c1ccc(Br)cc1	5.2	11.7	-1.1	-1.9	66.8*	0.1	46.5*	RORg DNA counter=5.02*
CCNC(=O)N1CCN(c2ccc(N3CCN(Cc4ccccc4)[C@@H](C)C3)c(C)c2)[C@H](C)C1	nt	nt	-1.0	nt	-3.6	nt	nt
COC(=O)c1c(NC(=O)c2ccc(N(C)S(=O)(=O)c3ccc(C)cc3)cc2)sc2c1CCCC2	7.1	4.5	-0.5	-5.4	34.0*	-2.1	14.8
CCCCCNC(=O)c1ccc2c(=O)n(CCCOCC)c(=S)[nH]c2c1	-2.1	1.4	-2.1	5.8	0.6	1.9	nt
O=C(NCc1ccccc1)[C@H]1CCCN1C(=O)[C@H]1CCCN1C(=O)c1cccs1	nt	nt	1.7	nt	6.3	nt	nt
CC(C)=CC(=O)O[C@@H]1Cc2c(ccc3ccc(=O)oc23)OC1(C)C	-25.6	20.2	-0.4	1.2	25.7*	nt	22.7*
COc1cc(C(=O)NCc2cccnc2)ccc1OCC(=O)Nc1cccc(C(F)(F)F)c1	8.5	-3.3	0.0	1.0	18.3*	4.9	7.1
Cc1ccc(-c2nnn3c2nc(NCCc2ccc(S(N)(=O)=O)cc2)c2ccccc23)cc1	-10.9	11.2	4.0	2.7	48.3*	2.0	29.8*
Cc1ccc(-c2nc(N)n(C(=O)c3cccnc3)n2)cc1	-75.8	0.7	-1.6	4.4	0.8	4.8	nt
FC(F)(F)c1cc(-c2ccccn2)nc2cc(-c3ccccc3)nn12	-5.0	-0.2	-0.1	0.0	45.5*	2.0	23.6*
CC1Cc2ccccc2N1S(=O)(=O)c1cccc(C(=O)NCc2ccncc2)c1 (stereo unspecified)	39.5	21.3	0.4	-9.7	3.3	3.7	nt
CCOC(=O)c1c(-c2ccc(C)cc2)csc1NC1=NS(=O)(=O)c2ccccc21	4.6	0.0	-0.8	3.0	36.6*	7.2	20.2*
O=C(CSc1ncn(-c2ccccc2)n1)N1CCc2ccccc21	-13.5	5.8	0.4	-3.8	2.3	-4.7	nt
Clc1cccc2sc(-c3nnc(-c4ccccc4)o3)c(Cl)c12	-41.9	6.2	1.0	4.0	37.9*	0.9	31.0*
COc1ccc(C(=O)OCc2cc3cccc(C)c3[nH]c2=O)cc1	10.6	-8.7	6.1	-1.6	58.6*	15.7	26.5*
COC(=O)[C@]12C[C@H](CC(=O)NCc3cccs3)C(=O)N(Cc3ccccc3)C1=C[C@H](C(C)(C)C)O[C@@H]2C	nt	nt	-0.8	nt	2.8	nt	nt
SMILES	NR2E3 ag-1	SKN-1 inh	PG9 Ab binder	MT1-MMP act inh	NR1D1 modulator	NR2E3 ag-2	NR1D1 mod conf	others
CC(=O)NCCNc1nc2c(-c3ccccc3)nnn2c2ccccc12	-22.0	24.2	1.2	4.2	2.8	0.5	nt
CN(C)c1ccc(N=Nc2ccccc2C(=O)OCC(=O)N(C)c2ccccc2)cc1	-31.3	5.3	-2.5	13.7	22.5*	-0.4	23.3*
CCOC(=O)c1c(-c2ccc(C)cc2)csc1NC(=O)c1cccc(N2C(=O)CCC2=O)c1	2.1	2.1	-1.1	-1.6	26.1*	-4.6	8.5
Cc1ccc2nc(NC(=O)c3ccc4ncsc4c3)sc2c1	-241.6	-0.5	0.6	0.1	34.2*	1.2	23.9*
COC(=O)C[C@@H]1CC[C@@H](NS(=O)(=O)c2cccc(OC)c2)[C@@H](CO)O1	nt	7.8	0.7	1.8	-1.2	nt	nt
COc1cc(NC(=O)Nc2nc(C(N)Cc3ccc(C(F)(F)F)cc3)cs2)cc(OC)c1OC (stereo unspecified)	-6.1	10.0	1.8	7.4	-6.3	nt	nt
CC(=O)O[C@H]1CC2CCC3C(CC[C@@]4(C)C3C[C@H]([N+]3(C)CCCCC3)[C@@H]4OC(C)=O)[C@@]2(C)C[C@@H]1[N+]1(C)CCCCC1 (stereo partly specified)	nt	nt	nt	nt	-5.9	nt	nt
CCCCNc1ccc2c3c(cccc13)C(=O)N(CCCC)C2=O	-1.4	-27.9	1.6	-143.1	108.4*	nt	127.8*	RORg DNA counter=>40
c1ccc(-c2nc(-n3nc4ccccc4n3)nc3ccccc23)cc1	5.2	-8.8	0.3	-10.2	1.7	1.0	nt
CCOc1ccc2cc(C#N)c(SCC(=O)N3CCC(C)CC3)nc2c1	-11.2	20.3	-1.2	-2.3	69.8*	2.0	34.0*
CCCCCCNC(=O)OC12CN(C(=O)OC(C)C)N(C(=O)OC(C)C)CC1(O)CN(S(=O)(=O)c1ccc(C)cc1)C2 (stereo unspecified)	26.0	-24.6	-0.2	-0.5	15.0*	nt	-0.5
